{"data": "Measurements of several laboratories", "target": "Mitogen-activated protein kinase 12 (MAPK12, Homo sapiens, UniProt P53778)", "Residues used in one study (P53778 1-367)": "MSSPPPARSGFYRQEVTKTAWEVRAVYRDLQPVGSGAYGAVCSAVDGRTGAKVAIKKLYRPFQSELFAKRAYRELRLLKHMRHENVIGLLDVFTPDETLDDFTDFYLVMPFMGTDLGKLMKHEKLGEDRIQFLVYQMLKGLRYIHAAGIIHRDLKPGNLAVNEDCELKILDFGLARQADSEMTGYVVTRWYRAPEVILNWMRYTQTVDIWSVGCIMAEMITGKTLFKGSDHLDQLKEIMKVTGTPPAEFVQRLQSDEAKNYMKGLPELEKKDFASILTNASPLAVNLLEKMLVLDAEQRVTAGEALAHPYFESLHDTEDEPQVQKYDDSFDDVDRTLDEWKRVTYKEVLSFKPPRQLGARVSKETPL"}
{"Structure (SMILES)": "Nc1ncc(-c2nc(N3CCOCC3)nc(N3CCOCC3)n2)c(C(F)F)n1", "effect on": "binding", "method": "competition with immobilised ligand", "concentration": "10 µM", "quantity": "remaining binding", "value": "100%"}
{"Structure (SMILES)": "Cc1nn(C)cc1-c1nc2c(N3CCN(Cc4ccc(Cl)cc4)CC3)c(Cl)cnc2[nH]1", "effect on": "binding", "method": "competition with immobilised ligand", "concentration": "1 µM", "quantity": "remaining binding", "value": "100%"}
{"Structure (SMILES)": "Cn1cc(-c2cccc(N3CCc4c(sc5c4CC(C)(C)C5)C3=O)c2CO)cc(Nc2ccncn2)c1=O", "effect on": "enzyme activity", "mode": "inhibitor", "concentration": "1 µM", "quantity": "inhibition", "value": "11%"}
{"Structure (SMILES)": "CC(C)(C)c1cc(C=C(C#N)C#N)cc(Br)c1O", "effect on": "enzyme activity", "mode": "inhibitor", "concentration": "0.5 µM", "quantity": "remaining activity", "value": "102%"}
{"Structure (SMILES)": "Cn1cncc1[C@](O)(COc1ccc(C#N)cc1-c1ccc(OC(F)(F)F)cc1)c1ccc(C#N)cc1", "effect on": "cell-free assay", "method": "competition with immobilised ligand", "concentration": "1 µM", "quantity": "remaining binding", "value": "100%"}
{"Structure (SMILES)": "COc1ncccc1-c1cnn2ccc(N3CCN(C(=O)OC(C)C)CC3)nc12", "effect on": "binding", "method": "competition with immobilised ligand", "concentration": "1 µM", "quantity": "remaining binding", "value": "100%"}
{"Structure (SMILES)": "O=c1[nH]c2ccccc2n1C1CCN(Cc2ccc(-c3[nH]c4cc5ncnc5cc4nc3-c3ccccc3)cc2)CC1", "effect on": "cell-free assay", "concentration": "0.5 µM", "quantity": "remaining signal", "value": "93.1%"}
{"Structure (SMILES)": "Cn1cc(-c2cc(F)cc(N3CCn4c(cc5c4CCCC5)C3=O)c2CO)cc(Nc2ccc(N3CCN(C4COC4)CC3)cn2)c1=O", "effect on": "enzyme activity", "mode": "inhibitor", "concentration": "0.1 µM", "quantity": "inhibition", "value": "16%"}
